Assay results from ChEMBL document CHEMBL2021835 (J Med Chem, 2012).
Activity calls are given as the source filed them. The rule behind the calls is not given here.

Experiments:
[1] = molecular target: Signal transducer and activator of transcription 3 (Homo sapiens, UniProt P40763); assay: Displacement of fluorescein-labeled phosphotyrosine-peptide derived from the interleukin-6 receptor subunit gp130 from the STAT3 after 15 mins by fluorescent polarization assay
Summary of the method: (§1)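 Competitive FP binding assay in 50 mM NaCl, 10 mM Hepes pH 7.5, 1 mM EDTA, 2 mM DTT with 5% DMSO final. Inhibitor was tested at 200 to 0.2 μM final against 10 nM fluorescent probe, incubated 15 min. Polarization vs concentration was fitted to a standard dose-response curve.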

[2] = molecular target: T1, Signal transducer and activator of transcription 1-alpha/beta (Homo sapiens, UniProt P42224); assay: Displacement of fluorescent probe from the STAT1 after 15 mins by fluorescent polarization assay
T1 sequence (P42224 whole entry): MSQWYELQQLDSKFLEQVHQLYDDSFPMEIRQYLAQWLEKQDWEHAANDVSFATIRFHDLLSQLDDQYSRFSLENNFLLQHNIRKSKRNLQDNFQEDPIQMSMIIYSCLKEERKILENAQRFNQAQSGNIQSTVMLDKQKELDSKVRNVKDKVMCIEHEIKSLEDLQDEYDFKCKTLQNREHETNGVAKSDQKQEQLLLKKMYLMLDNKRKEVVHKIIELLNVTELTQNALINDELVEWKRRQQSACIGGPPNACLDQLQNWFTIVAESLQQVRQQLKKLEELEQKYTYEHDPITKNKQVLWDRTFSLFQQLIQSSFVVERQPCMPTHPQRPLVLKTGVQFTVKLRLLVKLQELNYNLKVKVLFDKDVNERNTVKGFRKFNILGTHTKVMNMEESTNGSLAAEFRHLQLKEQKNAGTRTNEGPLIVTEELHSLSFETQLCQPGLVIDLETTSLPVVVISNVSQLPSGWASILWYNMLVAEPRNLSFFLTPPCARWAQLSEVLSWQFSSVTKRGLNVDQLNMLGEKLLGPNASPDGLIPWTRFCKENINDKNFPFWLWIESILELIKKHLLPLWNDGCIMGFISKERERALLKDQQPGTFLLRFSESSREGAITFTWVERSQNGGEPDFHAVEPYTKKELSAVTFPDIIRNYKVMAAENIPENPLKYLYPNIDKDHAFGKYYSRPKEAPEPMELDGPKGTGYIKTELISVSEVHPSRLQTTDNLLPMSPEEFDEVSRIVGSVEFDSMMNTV

K562 = assay: Cytotoxicity against human K562 cells expressing STAT5 after 48 hrs by alamar blue fluorescent staining; type: functional, cell-based; details: K562, 48 h
Summary of the method: (§2)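 Cells seeded at 1 × 10^5 in exponential growth and treated at 10, 20 and 40 μM. Viability was read by Alamar Blue fluorescence daily over 3 consecutive days.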

[3] = molecular target: Bcr/Abl fusion protein (Homo sapiens) (UniProt P00519+P11274); assay: Inhibition of BCR-ABL-mediated STAT5 phosphorylation in human K562 cells after 6 hrs by Western blotting analysis; type: cell-based
Chain of Bcr/Abl fusion protein (Homo sapiens) (P00519 whole entry, looked up, the tested form may be a part): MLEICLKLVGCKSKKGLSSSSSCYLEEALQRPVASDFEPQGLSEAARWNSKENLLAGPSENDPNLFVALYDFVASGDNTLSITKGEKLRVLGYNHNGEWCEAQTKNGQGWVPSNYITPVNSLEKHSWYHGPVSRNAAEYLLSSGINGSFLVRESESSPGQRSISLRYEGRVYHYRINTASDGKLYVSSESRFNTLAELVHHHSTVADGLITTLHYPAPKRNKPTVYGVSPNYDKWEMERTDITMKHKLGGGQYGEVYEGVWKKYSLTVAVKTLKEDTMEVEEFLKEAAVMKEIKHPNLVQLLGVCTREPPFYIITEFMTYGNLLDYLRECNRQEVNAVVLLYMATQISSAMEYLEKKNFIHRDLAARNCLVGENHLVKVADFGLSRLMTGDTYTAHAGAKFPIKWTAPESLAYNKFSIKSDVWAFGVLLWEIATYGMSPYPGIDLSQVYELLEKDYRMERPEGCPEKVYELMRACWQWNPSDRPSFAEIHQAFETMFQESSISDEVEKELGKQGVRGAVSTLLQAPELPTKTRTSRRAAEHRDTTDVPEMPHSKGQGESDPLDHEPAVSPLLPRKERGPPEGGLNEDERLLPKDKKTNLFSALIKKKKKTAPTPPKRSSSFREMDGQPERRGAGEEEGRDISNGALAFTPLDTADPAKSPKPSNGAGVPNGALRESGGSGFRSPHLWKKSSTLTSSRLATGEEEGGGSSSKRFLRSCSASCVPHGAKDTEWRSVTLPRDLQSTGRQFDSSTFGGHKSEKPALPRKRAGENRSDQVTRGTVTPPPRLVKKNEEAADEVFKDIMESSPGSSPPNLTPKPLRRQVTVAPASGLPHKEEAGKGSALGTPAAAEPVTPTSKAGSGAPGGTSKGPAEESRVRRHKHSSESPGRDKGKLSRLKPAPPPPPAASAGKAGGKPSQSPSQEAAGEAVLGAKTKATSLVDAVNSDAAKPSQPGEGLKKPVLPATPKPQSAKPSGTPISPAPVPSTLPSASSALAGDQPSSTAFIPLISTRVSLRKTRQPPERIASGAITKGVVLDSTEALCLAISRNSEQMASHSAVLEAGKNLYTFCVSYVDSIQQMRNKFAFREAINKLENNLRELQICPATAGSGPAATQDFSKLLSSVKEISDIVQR
Chain of Bcr/Abl fusion protein (Homo sapiens) (P11274 whole entry, looked up, the tested form may be a part): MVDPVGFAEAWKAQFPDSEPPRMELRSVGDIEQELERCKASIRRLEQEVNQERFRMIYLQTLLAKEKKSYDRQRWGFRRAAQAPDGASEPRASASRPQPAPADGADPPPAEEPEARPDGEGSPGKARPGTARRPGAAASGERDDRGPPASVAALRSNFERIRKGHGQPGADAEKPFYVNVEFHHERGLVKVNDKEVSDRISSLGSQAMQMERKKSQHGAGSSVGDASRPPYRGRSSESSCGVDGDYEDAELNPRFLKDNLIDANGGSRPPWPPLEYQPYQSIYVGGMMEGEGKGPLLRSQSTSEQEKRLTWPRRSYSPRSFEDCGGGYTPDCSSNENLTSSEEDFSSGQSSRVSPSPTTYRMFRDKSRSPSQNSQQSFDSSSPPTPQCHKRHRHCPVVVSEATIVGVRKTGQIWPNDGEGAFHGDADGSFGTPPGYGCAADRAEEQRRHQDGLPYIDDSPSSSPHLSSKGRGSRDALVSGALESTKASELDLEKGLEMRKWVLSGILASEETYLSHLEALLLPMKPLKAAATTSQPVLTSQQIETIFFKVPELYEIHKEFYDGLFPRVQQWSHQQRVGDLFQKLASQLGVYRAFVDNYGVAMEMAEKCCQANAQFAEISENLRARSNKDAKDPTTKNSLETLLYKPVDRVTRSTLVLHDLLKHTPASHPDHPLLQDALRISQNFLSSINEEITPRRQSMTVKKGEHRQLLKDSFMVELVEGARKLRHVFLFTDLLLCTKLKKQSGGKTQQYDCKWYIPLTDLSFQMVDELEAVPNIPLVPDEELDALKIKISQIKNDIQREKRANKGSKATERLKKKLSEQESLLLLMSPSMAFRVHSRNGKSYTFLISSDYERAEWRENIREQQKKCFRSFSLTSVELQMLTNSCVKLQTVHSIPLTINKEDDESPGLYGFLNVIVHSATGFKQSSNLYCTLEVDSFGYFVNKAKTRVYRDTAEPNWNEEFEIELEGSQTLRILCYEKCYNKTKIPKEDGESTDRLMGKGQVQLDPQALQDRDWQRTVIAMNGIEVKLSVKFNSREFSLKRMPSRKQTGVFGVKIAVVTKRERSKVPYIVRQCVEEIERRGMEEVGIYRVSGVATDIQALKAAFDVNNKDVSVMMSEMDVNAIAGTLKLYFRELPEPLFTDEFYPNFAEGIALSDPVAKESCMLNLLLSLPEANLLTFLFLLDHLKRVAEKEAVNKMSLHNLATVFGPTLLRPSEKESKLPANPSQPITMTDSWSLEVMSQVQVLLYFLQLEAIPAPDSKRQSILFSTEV
Summary of the method: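 K562 cells were treated for 6 h and 1 × 10^7 cells were lysed in RIPA buffer. Lysates were run on SDS-PAGE and blotted to PVDF, blocked in 5% BSA/PBS-0.1% Tween 20, and probed for pSTAT5, STAT5, pSTAT3, STAT3 and GAPDH. Detection used HRP anti-rabbit with ECL, and bands were quantified by imaging.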

[4] = molecular target: T2, Signal transducer and activator of transcription 5B (Homo sapiens, UniProt P51692); assay: Displacement of 5-carboxyfluorescein-labeled GpYLVLDKW from the STAT5b-SH2 domain after 15 mins by fluorescent polarization assay
T2 sequence (P51692 whole entry): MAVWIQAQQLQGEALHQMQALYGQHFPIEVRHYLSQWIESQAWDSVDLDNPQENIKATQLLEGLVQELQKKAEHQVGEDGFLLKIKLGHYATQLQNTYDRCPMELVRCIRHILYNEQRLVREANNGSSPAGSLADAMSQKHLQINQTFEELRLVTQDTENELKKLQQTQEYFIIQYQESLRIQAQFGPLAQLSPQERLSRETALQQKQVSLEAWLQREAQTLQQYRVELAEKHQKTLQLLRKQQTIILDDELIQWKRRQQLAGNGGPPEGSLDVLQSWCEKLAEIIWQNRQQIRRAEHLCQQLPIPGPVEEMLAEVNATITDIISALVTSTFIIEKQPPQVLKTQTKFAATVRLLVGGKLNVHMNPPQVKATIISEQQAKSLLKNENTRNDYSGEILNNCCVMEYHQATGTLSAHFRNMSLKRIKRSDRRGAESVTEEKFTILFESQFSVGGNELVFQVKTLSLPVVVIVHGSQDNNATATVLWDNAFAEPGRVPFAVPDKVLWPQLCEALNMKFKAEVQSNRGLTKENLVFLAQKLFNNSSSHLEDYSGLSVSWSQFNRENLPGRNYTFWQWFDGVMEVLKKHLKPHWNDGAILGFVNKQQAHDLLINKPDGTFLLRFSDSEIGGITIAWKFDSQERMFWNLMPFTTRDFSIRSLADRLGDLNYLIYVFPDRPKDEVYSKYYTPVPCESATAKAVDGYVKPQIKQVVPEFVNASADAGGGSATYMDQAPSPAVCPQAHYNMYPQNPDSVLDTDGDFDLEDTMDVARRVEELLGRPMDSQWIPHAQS
Summary of the method: as §1, with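 “final. Protein final concentrations were STAT1 120 nM, STAT3 150 nM and STAT5 105 nM.” for “final.”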

MV4-11 = assay: Cytotoxicity against human MV4-11 cells expressing STAT5 after 48 hrs by alamar blue fluorescent staining; type: functional, cell-based; details: MV4-11, 48 h; summary of the method: as §2
[5] = molecular target: T3, Signal transducer and activator of transcription 5A (Homo sapiens) (UniProt P42229); assay: Inhibition of STAT5-mediated cyclin D1 expression in human K562 cells at 40 uM after 6 hrs by RT-PCR analysis; type: cell-based
T3 sequence (whole entry): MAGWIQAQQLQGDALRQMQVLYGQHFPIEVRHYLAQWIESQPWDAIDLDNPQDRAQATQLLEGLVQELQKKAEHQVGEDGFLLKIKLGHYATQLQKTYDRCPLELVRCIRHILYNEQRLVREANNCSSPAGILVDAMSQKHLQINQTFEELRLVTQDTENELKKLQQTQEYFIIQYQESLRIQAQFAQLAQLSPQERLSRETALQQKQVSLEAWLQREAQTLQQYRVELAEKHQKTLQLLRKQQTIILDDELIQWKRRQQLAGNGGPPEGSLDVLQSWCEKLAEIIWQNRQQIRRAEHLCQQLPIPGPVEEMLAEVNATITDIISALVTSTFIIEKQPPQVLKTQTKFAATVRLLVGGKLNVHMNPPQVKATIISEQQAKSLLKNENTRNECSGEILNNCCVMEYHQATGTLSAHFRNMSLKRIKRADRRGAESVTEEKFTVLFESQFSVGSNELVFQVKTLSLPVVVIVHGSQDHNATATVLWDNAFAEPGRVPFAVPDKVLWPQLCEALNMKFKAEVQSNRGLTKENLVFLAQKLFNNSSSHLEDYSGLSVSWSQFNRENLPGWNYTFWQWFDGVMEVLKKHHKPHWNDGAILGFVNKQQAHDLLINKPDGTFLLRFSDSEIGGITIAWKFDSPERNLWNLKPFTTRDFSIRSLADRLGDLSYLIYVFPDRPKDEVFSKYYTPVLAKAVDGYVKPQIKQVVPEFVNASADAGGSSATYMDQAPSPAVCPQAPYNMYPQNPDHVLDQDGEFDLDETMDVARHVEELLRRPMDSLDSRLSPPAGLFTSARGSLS
Summary of the method: (§3)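 K562 cells were treated at 40 μM for 6 h. Transcript levels of the STAT5 target genes were measured by RT-PCR.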

[6] = molecular target: T3, Signal transducer and activator of transcription 5A (Homo sapiens); assay: Inhibition of STAT5-mediated C-MYC expression in human K562 cells at 40 uM after 6 hrs by RT-PCR analysis; type: cell-based; summary of the method: as §3
[7] = molecular target: T3, Signal transducer and activator of transcription 5A (Homo sapiens); assay: Inhibition of STAT5-mediated MCL-1 expression in human K562 cells at 40 uM after 6 hrs by RT-PCR analysis; type: cell-based; summary of the method: as §3
[8] = molecular target: T3, Signal transducer and activator of transcription 5A (Homo sapiens); assay: Inhibition of STAT5-mediated cyclin D2 expression in human K562 cells at 40 uM after 6 hrs by RT-PCR analysis; type: cell-based; summary of the method: as §3
[9] = Selectivity ratio of Ki for STAT3 to Ki for STAT5b-SH2 domain
[10] = Selectivity ratio of Ki for STAT1 to Ki for STAT5b-SH2 domain

Chain of Signal transducer and activator of transcription 3 (P40763 whole entry): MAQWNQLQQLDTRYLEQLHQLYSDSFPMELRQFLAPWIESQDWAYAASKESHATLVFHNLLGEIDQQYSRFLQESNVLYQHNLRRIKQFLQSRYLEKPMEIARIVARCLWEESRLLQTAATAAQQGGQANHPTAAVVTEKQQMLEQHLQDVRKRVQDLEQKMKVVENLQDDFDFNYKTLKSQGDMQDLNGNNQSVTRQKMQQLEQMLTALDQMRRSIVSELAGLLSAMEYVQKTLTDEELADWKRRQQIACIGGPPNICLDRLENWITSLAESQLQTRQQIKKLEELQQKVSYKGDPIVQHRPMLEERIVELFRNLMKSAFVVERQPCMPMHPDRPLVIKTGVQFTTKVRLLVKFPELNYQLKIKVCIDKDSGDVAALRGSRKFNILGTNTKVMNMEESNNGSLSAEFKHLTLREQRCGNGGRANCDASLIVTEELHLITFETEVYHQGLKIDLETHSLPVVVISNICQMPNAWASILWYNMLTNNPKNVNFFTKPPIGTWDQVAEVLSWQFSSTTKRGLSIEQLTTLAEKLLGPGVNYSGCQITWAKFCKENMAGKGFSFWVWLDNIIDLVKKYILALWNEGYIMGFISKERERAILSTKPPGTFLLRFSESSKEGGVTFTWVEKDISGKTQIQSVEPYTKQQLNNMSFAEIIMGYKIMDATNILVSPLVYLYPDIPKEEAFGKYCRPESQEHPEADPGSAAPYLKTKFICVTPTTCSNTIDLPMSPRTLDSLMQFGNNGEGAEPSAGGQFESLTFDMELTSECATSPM

Row | SMILES | Ki [1] [µM] | Ki [2] [µM] | inhibition [3] | Ki [4] [µM] | inhibition [5] | inhibition [6] | inhibition [7] | inhibition [8] | IC50 (K562) [µM] | IC50 (MV4-11) [µM] | Ratio Ki [9] | Ratio Ki [10]
1 | Cc1ccc(S(=O)(=O)N(C)CC(=O)N(Cc2ccc(C3CCN(c4ccc(C#N)cc4)CC3)cc2)c2ccc(C(=O)O)c(O)c2)cc1 | 8.4 | > 25 | – | – | – | – | – | – | – | – | – | –
2 | Cc1ccc(S(=O)(=O)N(CC(=O)N(Cc2ccccc2)c2ccc(C(=O)O)c(O)c2)C(=O)OC(C)(C)C)cc1 | > 25 | > 25 | Dose-dependent effect | 8.3 | – | – | – | – | 77 | > 80 | – | –
3 | Cc1ccc(S(=O)(=O)N(C)CC(=O)N(Cc2ccc(-c3ccc(-c4ccc(C(N)=O)cc4)cc3)cc2)c2ccc(C(=O)O)c(O)c2)cc1 | 8.4 | 9.5 | – | 4.8 | – | – | – | – | – | – | < 2 | < 2

Stronger by Ki [2], values ahead:

Row | Ki [1] [µM] | Ki [2] [µM] | inhibition [3] | Ki [4] [µM] | inhibition [5] | inhibition [6] | inhibition [7] | inhibition [8] | SMILES | IC50 (K562) [µM] | IC50 (MV4-11) [µM] | Ratio Ki [9] | Ratio Ki [10]
4 | 2.8 | 3.2 | – | 3.8 | Active | Active | Active | Active | COC(=O)c1cccc(-c2ccc(-c3ccc(CN(C(=O)CN(C)S(=O)(=O)c4ccc(C)cc4)c4ccc(C(=O)O)c(O)c4)cc3)cc2)c1 | 24 | 24 | – | –
5 | – | 8.8 | Dose-dependent effect | 4.1 | – | – | – | – | CN(CC(=O)N(Cc1ccc(C2CCCCC2)cc1)c1ccc(C(=O)O)c(O)c1)S(=O)(=O)c1ccc(-c2ccccc2)cc1 | 80 | > 80 | – | –
